Calls of active or inactive are those of the source. The rule behind the calls is not given here.
What was measured:
[1] = (§1) Cytotoxicity against mouse L929 cells after 72 hrs by trypan blue assay; format: cell-based; details: L929 cells
Outline: (§2)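 L929 fibroblasts were plated at 5 × 10^4/well in RPMI-1640 with 10% FBS at 37 °C, 5% CO2. They were exposed to 25–1000 μM compound, with diluent controls, for 72 h. Cells were mixed 1:1 with 0.4% trypan blue and live and dead cells counted in a hemocytometer. Survival was expressed relative to controls and CC50 approximated.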

Leishmania donovani [2] = assay: Antileishmanial activity against Leishmania donovani MHOM/IN/00/LEM138 infected in mouse BMDM cells assessed as reduction in intracellular amastigotes after 48 hrs; format: functional, organism-based
Outline: (§3)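 Bone-marrow-derived macrophages from ICR (CD-1) mice, differentiated with L929-conditioned medium, plated 4 × 10^6 per well on coverslips and allowed to adhere 1 day. Infected with stationary-phase promastigotes at 10:1 parasite/macrophage, then exposed to 25–1000 μM for 48 h (0.5% DMSO). Giemsa-stained, infection percentage counted by microscopy. IC50 from linear regression of infection reduction; at least triplicate.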

[3] = (§4) Selectivity index, ratio of CC50 for mouse L929 cells to IC50 for Leishmania infantum MHOM/ES/2007/DP532JFJ; format: functional
[4] = (§5) Selectivity index, ratio of CC50 for mouse L929 cells to IC50 for Leishmania donovani MHOM/IN/00/LEM138; format: functional
Leishmania infantum [5] = assay: Antileishmanial activity against Leishmania infantum MHOM/ES/2007/DP532JFJ infected in mouse BMDM cells assessed as reduction in intracellular amastigotes after 48 hrs; format: functional, organism-based; outline: as §3
Leishmania infantum [6] = assay: Antileishmanial activity against Leishmania infantum promastigotes infected in Balb/c mouse assessed as reduction parasite load in spleen at 50 mg/kg, po dosed daily starting 28 days after infection for 14 days by real-time PCR relative to control
[7] = Cytotoxicity against mouse L929 cells assessed as survival rate at 1000 uM after 72 hrs by trypan blue assay; format: cell-based; details: read-out: Survival
Outline: (§6)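 Trypan Blue exclusion assay. BMDM (4 × 10^5/well) or L929 fibroblasts (5 × 10^4/well) incubated 72 h with 25–1000 μM compound, with DMSO diluent controls. Cells then mixed 1:1 with 0.4% Trypan Blue and live and dead cells counted in a hemocytometer. Survival ratio calculated against controls at each concentration.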

[8] = Cytotoxicity against ICR(CD1) BMDM assessed as survival rate at 25 to 250 uM after 72 hrs by trypan blue assay; details: mouse; outline: as §6
[9] = Toxicity in po dosed rat; format: organism-based; details: in vivo
[10] = Cytotoxicity against human skin fibroblast cells; format: cell-based
Mus musculus [11] = assay: Toxicity in ICR (CD1) mouse at 1000 mg/kg, po; format: organism-based; details: in vivo
Outline: (§7)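 Mice were given daily oral doses of 50, 200 or 1000 mg/kg in olive oil for 14 days, alongside a noninfected healthy reference group. Animals were weighed weekly and checked for stress, pain, cutaneous signs and diarrhea. After sacrifice, spleen and liver were weighed, plasma biochemical and enzymatic values were assessed, and tissue sections were examined by light microscopy.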

Leishmania amazonensis = assay: Antileishmanial activity against Leishmania amazonensis MHOM/BR/76/MA-76 intracellular amastigotes infected in BALB/c mouse peritoneal macrophages incubated for 24 hrs by Giemsa staining based light microscopy; format: functional, organism-based; details: MHOM/BR/76/MA-76, 24 h
Leishmania infantum [12] = assay: Antileishmanial activity against Leishmania infantum promastigotes infected in Balb/c mouse assessed as parasite load in spleen at 200 mg/kg, po dosed daily starting 28 days after infection for 14 days by real-time PCR
Leishmania infantum [13] = assay: Antileishmanial activity against Leishmania infantum promastigotes infected in Balb/c mouse assessed as parasite load in liver at 200 mg/kg, po dosed daily starting 28 days after infection for 14 days by real-time PCR
[14] = Cytotoxicity against mouse L929 cells assessed as survival rate at 500 uM after 72 hrs by trypan blue assay; format: cell-based; details: read-out: Survival; outline: as §6
Leishmania infantum [15] = assay: Antileishmanial activity against Leishmania infantum promastigotes; format: functional, organism-based
[16] = Cytotoxicity against mouse L929 cells assessed as survival rate at 25 to 250 uM after 72 hrs by trypan blue assay; format: cell-based; details: read-out: Survival; outline: as §6
Leishmania infantum [17] = assay: Antileishmanial activity against Leishmania infantum promastigotes infected in Balb/c mouse assessed as reduction parasite load in liver at 50 mg/kg, po dosed daily starting 28 days after infection for 14 days by real-time PCR relative to control
Mus musculus [18] = assay: Toxicity in Balb/c mouse assessed as histological changes at 50 mg/kg, po; details: in vivo
Mus musculus [19] = assay: Toxicity in Balb/c mouse assessed as changes in plasma enzymatic changes at 50 and 200 mg/kg, po; details: in vivo
Leishmania infantum [20] = assay: Antileishmanial activity against Leishmania infantum MHOM/ES/2007/DP532JFJ infected in mouse BMDM cells assessed as reduction in infection at 150 uM after 48 hrs; format: functional
Outline: (§8)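 Mouse bone-marrow macrophages were differentiated with L929-conditioned medium and plated with coverslips. They were infected with stationary-phase promastigotes at a 10:1 parasite:macrophage ratio. Compound (25–1000 μM, 0.5% DMSO) was added for 48 h, at least in triplicate. Cells were Giemsa-stained and the percentage infected (≥1 amastigote) was counted by microscopy. Reduction was calculated relative to untreated or diluent wells.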

Mus musculus [21] = assay: Toxicity in ICR (CD1) mouse assessed as histological changes at 200 mg/kg, po; format: organism-based; details: in vivo; outline: as §7
Leishmania donovani [22] = assay: Antileishmanial activity against Leishmania donovani MHOM/IN/00/LEM138 infected in mouse BMDM cells assessed as reduction in infection at 150 uM after 48 hrs; format: functional; details: MHOM/IN/00/LEM138, BMDM; outline: as §8
Mus musculus [23] = assay: Toxicity in Balb/c mouse assessed as changes in plasma biochemical changes at 50 and 200 mg/kg, po; details: in vivo
Leishmania infantum [24] = assay: Antileishmanial activity against Leishmania infantum promastigotes infected in ICR (CD1) mouse assessed as reduction in parasite load in spleen at 200 mg/kg, po dosed daily starting 28 days after infection for 14 days by real-time PCR co-treated with 104 mg Sb'v/kg/day, ip meglumine antimoniate for 14 days; format: functional, organism-based
Outline: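 Female 4–6-week-old Balb/c mice received 10^7 stationary-phase L. infantum promastigotes ip, in groups of seven. From day 28 they were dosed orally each day for 14 days in olive oil; meglumine antimoniate 104 mg SbV/kg was given ip. Spleen and liver load was measured by L. infantum-specific qPCR in triplicate against a calibration curve, as parasites/mg, and reduction was taken versus untreated mice.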

[25] = Cytotoxicity against mouse J774.G8 cells assessed as reduction in cell viability incubated for 24 hrs by MTT assay; format: cell-based
L929 [26] = assay: as §1; format: cell-based; details: l929, 72 h; outline: as §2
L929 [27] = assay: as §4; format: functional
Leishmania infantum [28] = assay: Antileishmanial activity against Leishmania infantum promastigotes infected in ICR (CD1) mouse assessed as reduction in parasite load in liver at 104 mg Sb'v/kg, ip dosed daily starting 28 days after infection for 14 days by real-time PCR relative to control; format: functional, organism-based
Leishmania infantum [29] = assay: Antileishmanial activity against Leishmania infantum promastigotes infected in ICR (CD1) mouse assessed as parasite load in spleen at 104 mg Sb'v/kg, ip dosed daily starting 28 days after infection for 14 days by real-time PCR; format: functional, organism-based
Leishmania infantum [30] = assay: Antileishmanial activity against Leishmania infantum promastigotes infected in ICR (CD1) mouse assessed as parasite load in liver at 104 mg Sb'v/kg, ip dosed daily starting 28 days after infection for 14 days by real-time PCR; format: functional, organism-based
L929 [31] = assay: as §5; format: functional
Leishmania infantum [32] = assay: Antileishmanial activity against Leishmania infantum promastigotes infected in ICR (CD1) mouse assessed as reduction in parasite load in spleen at 104 mg Sb'v/kg, ip treated 28 days after infection for 14 days by real-time PCR relative to control; format: functional, organism-based
[33] = Leishmania donovani, MHOM/IN/00/LEM138, BMDM, 48 h
[34] = Leishmania infantum, MHOM/ES/2007/DP532JFJ, BMDM, 48 h

For `N=C(N)c1ccc(OCCCCCOc2ccc(C(=N)N)cc2)cc1.O=S(=O)(O)CCO`, which CC50 at 72 h [1] is on record?
The CC50 at 72 h was 6.1 µM.

And the IC50 (Leishmania donovani [2]; [33])?
The IC50 was 0.88 µM.

What about the “Ratio CC50/IC50” value [3] of the same compound?
Its value is 4.

And the “Ratio CC50/IC50” value [4]?
Its value is 7.

And the IC50 (Leishmania infantum [5]; [34])?
The IC50 was 1.5 µM.

With `CC(C)=CCC[C@@](C)(O)[C@@H]1CC=C(C)CC1` as the compound, how does the CC50 at 72 h [1] read?
The CC50 at 72 h was > 1000 µM.

And the inhibition (Leishmania infantum [6])?
The inhibition was “Active”.

And the viability at 72 h, 1000 µM [7]?
The viability at 72 h, 1000 µM was 62.3%.

And the Activity [8]?
Its Activity is “Non-toxic”.

And the LD50 [9]?
Its LD50 is 14000 mg/kg.

And the CC50 [10]?
Its CC50 is > 150 µM.

And the Activity (Mus musculus [11])?
The Activity was “Non-toxic”.

What about the IC50 (Leishmania amazonensis) of the same compound?
Its IC50 is 48 µM.

What about the IC50 (Leishmania donovani [2]; [33]) of the same compound?
The IC50 was 39.4 µM.

And the inhibition (Leishmania infantum [12])?
Its inhibition is “Active”.

What about the “Ratio CC50/IC50” value [3] of the same compound?
Its value is >17.

And the inhibition (Leishmania infantum [13])?
Its inhibition is “Active”.

What about the viability at 72 h, 500 µM [14] of the same compound?
The viability at 72 h, 500 µM was 86.7%.

What about the IC50 (Leishmania infantum [15]) of the same compound?
The IC50 was 49 µM.

And the viability at 72 h, up to 250 µM [16]?
Its viability at 72 h, up to 250 µM is 100%.

And the “Ratio CC50/IC50” value [4]?
The value was >25.

What about the inhibition (Leishmania infantum [17]) of the same compound?
Its inhibition is “Active”.

And the Activity (Mus musculus [18])?
The Activity was “Non-toxic”.

What about the Activity (Mus musculus [19]) of the same compound?
The Activity was “Non-toxic”.

What about the inhibition at 150 µM (Leishmania infantum [20]) of the same compound?
Its inhibition at 150 µM is 85%.

And the Activity (Mus musculus [21])?
The Activity was “Non-toxic”.

And the inhibition at 150 µM (Leishmania donovani [22])?
Its inhibition at 150 µM is 89%.

What about the Activity (Mus musculus [23]) of the same compound?
Its Activity is “Non-toxic”.

And the inhibition (Leishmania infantum [24])?
The inhibition was “inactive”.

And the CC50 at 24 h [25]?
The CC50 at 24 h was 452 µM.

What about the IC50 (Leishmania infantum [5]; [34]) of the same compound?
The IC50 was 56.9 µM.

Which CC50 (L929 [26]) does the source give for “MEGLUMINE ANTIMONATE [listing 1 of 2 here]” here?
The CC50 was 273 µM.

What about the IC50 (Leishmania donovani [2]; bmdm) of the same compound?
Its IC50 is 96.4 µM.

And the IC50 (Leishmania infantum [5]; bmdm)?
The IC50 was 144 µM.

For “MEGLUMINE ANTIMONATE [listing 2 of 2 here]”, which Ratio CC50/IC50 (L929 [27]) is on record?
The Ratio CC50/IC50 was 2.

What about the Activity (Leishmania infantum [28]) of the same compound?
Its Activity is “Active”.

What about the inhibition (Leishmania infantum [29]) of the same compound?
The inhibition was “Active”.

What about the inhibition (Leishmania infantum [30]) of the same compound?
Its inhibition is “Active”.

And the Ratio CC50/IC50 (L929 [31])?
The Ratio CC50/IC50 was 3.

What about the inhibition (Leishmania infantum [32]) of the same compound?
Its inhibition is “inactive”.
